Data taken from ChEMBL document CHEMBL2203205 (Eur J Med Chem, 2012).

Legend:
[1] = target: T1, Voltage-gated inwardly rectifying potassium channel KCNH2 (Homo sapiens, UniProt Q12809); test: Inhibition of human recombinant ERG expressed in HEK293 cells up to 100 uM after 5 to 10 mins by conventional whole-cell patch clamp assay; assay type: cell-based
How it was run: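 Conventional whole-cell patch clamp on HEK-293 cells stably expressing hERG, cultured 1–7 days in DMEM/GlutaMax-1 + 10% FBS on collagen-coated dishes. Holding potential was −80 mV. Compound was superfused 5–10 min per concentration at rt (22–24 °C). Tail current amplitude was measured before and after superfusion. IC50 came from a logistic fit of the concentration-response.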

[2] = target: T1, Voltage-gated inwardly rectifying potassium channel KCNH2; test: Displacement of [3H]astemizole from human recombinant ERG expressed in HEK293 cells; assay type: cell-based
How it was run: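 Binding was run in human recombinant HEK-293 cells with [3H]astemizole at 2 nM, incubated 75 min at 22 °C, with astemizole as reference. Nonspecific binding was taken with excess unlabelled ligand. Results were given as percent inhibition of control specific binding.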

[3] = Volume of distribution at steady state in Sprague-Dawley rat at 3 mg/kg, iv; assay type: ADME, organism-based; parameters: dose 3 mg/kg, route intravenous; settings: in vivo, read-out: Vdss
How it was run: (§1)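 Male Sprague-Dawley rats dosed intravenously (3 mg/kg) and orally (10 mg/kg). PK parameters came from non-compartmental analysis of plasma concentration vs time curves.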

[4] = target: Muscarinic acetylcholine receptor M3 (Homo sapiens, UniProt P20309); test: Inhibition of muscarinic M3 receptor
How it was run: (§2)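 Radioligand competition binding, run first as a single-concentration broad screen at […], then as concentration-response for follow-up targets, with the reference compound tested in parallel. Specific binding is total minus binding in excess unlabelled ligand, expressed as % of control specific binding. IC50 and Hill coefficient come from non-linear Hill-equation regression of competition curves built from mean replicate values.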

[5] = target: 5-hydroxytryptamine receptor 1B (Homo sapiens, UniProt P28222); test: Inhibition of 5HT1B receptor; how it was run: as §2
[6] = target: T2, Alpha-1A adrenergic receptor (Homo sapiens, UniProt P35348); test: Inhibition of alpha1A adrenergic receptor; how it was run: as §2
T2 sequence (P35348 whole entry): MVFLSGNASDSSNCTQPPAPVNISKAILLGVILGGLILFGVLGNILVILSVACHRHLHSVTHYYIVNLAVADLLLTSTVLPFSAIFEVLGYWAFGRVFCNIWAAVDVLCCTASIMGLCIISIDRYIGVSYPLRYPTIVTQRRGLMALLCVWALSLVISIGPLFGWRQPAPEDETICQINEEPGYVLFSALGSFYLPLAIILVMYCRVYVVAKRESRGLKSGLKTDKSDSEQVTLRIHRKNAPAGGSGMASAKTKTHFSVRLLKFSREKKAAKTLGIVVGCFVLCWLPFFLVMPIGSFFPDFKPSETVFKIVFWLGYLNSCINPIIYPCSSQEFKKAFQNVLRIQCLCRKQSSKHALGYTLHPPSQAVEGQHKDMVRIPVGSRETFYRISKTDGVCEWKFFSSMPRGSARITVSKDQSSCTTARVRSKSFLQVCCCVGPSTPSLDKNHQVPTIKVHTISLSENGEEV

[7] = target: T3, Alpha-1B adrenergic receptor (Homo sapiens, UniProt P35368); test: Inhibition of alpha1B adrenergic receptor; how it was run: as §2
T3 sequence (P35368 whole entry): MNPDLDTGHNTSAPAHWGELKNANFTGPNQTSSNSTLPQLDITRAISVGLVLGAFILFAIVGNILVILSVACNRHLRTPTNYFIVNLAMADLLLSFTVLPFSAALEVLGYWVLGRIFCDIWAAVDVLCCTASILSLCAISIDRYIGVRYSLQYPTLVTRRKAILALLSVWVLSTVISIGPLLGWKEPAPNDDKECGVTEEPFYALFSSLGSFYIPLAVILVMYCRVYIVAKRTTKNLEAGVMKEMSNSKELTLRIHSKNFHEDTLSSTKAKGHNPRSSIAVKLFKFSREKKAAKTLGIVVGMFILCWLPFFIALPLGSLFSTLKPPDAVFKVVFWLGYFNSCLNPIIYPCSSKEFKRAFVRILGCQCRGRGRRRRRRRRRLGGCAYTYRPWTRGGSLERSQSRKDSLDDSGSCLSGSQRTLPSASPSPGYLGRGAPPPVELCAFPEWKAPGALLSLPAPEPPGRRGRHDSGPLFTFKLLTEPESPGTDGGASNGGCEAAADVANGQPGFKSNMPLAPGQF

[8] = target: T4, Muscarinic acetylcholine receptor M2 (Homo sapiens, UniProt P08172); test: Inhibition of muscarinic M2 receptor; how it was run: as §2
T4 sequence (P08172 whole entry): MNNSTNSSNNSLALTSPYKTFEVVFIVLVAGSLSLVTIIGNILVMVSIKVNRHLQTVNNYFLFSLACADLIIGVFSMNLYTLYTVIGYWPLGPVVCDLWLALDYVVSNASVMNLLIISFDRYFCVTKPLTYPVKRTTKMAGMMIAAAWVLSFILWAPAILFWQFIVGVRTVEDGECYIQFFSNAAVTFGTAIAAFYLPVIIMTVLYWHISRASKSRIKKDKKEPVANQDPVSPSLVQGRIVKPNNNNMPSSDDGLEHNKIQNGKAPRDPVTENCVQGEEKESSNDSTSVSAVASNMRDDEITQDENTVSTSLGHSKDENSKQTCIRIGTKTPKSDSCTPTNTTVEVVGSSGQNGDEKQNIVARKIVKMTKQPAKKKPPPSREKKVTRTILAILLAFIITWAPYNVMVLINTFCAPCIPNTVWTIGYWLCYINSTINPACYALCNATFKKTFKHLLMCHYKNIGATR

[9] = Half life in Sprague-Dawley rat at 10 mg/kg, po; assay type: ADME, organism-based; parameters: dose 10 mg/kg, route oral; settings: in vivo; how it was run: as §1
[10] = target: T5, Alpha-2C adrenergic receptor (Homo sapiens, UniProt P18825); test: Inhibition of alpha2C adrenergic receptor; how it was run: as §2
T5 sequence (P18825 whole entry): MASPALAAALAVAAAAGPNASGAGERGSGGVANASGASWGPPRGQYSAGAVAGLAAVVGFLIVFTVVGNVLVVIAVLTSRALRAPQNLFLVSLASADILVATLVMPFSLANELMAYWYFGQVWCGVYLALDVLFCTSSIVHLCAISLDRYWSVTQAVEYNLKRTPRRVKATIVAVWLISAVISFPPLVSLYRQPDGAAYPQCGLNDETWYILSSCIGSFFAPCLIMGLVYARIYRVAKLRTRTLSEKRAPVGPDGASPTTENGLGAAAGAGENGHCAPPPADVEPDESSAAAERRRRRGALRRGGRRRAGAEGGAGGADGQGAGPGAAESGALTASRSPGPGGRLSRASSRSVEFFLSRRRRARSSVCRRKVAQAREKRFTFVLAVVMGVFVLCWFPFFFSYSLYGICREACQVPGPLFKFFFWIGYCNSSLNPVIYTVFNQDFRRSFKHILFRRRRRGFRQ

[11] = test system: Rattus norvegicus; test: Analgesic activity in rat L5 and L6 spinal nerve ligation model assessed as reversal of thermal hyperalgesia at 30 mg/kg, ip after 60 mins; assay type: functional; settings: route intraperitoneal
[12] = Cmax in Sprague-Dawley rat at 10 mg/kg, po; assay type: ADME, organism-based; parameters: dose 10 mg/kg, route oral; settings: in vivo; how it was run: as §1
[13] = Tmax in Sprague-Dawley rat at 10 mg/kg, po; assay type: ADME, organism-based; parameters: dose 10 mg/kg, route oral; settings: in vivo; how it was run: as §1

T1 sequence (Q12809 whole entry, the tested form may be a part): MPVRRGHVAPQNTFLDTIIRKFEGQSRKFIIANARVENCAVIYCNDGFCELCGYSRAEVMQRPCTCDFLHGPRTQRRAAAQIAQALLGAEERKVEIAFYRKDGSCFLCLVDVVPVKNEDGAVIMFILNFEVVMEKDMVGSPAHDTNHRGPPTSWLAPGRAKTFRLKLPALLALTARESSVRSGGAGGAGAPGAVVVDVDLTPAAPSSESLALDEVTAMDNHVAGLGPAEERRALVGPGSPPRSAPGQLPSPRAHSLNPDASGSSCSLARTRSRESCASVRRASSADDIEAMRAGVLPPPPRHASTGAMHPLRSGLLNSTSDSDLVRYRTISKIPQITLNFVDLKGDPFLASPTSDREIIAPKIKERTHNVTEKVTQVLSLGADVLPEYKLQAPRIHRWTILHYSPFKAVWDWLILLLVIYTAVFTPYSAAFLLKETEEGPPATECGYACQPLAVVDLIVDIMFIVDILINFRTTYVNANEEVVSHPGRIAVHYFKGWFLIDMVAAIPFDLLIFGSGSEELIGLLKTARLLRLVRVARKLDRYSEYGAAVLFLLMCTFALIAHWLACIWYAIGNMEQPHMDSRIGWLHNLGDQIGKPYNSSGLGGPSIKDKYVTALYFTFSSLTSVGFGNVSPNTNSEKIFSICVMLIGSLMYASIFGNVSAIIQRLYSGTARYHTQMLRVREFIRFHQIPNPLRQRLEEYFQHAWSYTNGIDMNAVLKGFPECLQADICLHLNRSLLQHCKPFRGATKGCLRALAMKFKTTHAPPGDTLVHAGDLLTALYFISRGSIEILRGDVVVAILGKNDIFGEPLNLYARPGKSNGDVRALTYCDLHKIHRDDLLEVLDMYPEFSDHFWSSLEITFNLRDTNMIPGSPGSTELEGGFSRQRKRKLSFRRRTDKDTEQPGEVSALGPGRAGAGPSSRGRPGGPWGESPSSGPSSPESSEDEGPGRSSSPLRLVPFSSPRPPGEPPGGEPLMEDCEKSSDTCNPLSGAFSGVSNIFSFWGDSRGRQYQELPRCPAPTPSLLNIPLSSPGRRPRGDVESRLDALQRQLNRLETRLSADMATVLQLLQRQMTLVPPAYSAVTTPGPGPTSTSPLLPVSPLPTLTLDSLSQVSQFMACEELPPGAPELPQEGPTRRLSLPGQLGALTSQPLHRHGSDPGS
Sequence of Muscarinic acetylcholine receptor M3 (P20309 whole entry): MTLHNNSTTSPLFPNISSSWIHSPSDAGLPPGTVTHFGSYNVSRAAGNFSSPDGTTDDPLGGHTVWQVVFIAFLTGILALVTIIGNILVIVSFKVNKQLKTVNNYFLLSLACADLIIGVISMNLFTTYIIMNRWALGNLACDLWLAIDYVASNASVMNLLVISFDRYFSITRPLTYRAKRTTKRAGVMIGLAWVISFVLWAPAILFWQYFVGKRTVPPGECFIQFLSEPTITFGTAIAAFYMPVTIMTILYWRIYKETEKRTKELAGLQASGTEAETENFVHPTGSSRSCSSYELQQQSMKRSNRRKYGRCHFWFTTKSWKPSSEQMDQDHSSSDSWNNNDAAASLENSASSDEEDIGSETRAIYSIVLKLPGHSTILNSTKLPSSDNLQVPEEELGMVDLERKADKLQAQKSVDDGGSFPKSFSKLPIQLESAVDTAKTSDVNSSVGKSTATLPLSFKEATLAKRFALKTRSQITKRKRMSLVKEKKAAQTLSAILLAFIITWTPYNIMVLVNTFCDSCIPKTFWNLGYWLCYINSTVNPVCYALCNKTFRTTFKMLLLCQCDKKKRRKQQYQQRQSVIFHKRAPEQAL
Sequence of 5-hydroxytryptamine receptor 1B (P28222 whole entry): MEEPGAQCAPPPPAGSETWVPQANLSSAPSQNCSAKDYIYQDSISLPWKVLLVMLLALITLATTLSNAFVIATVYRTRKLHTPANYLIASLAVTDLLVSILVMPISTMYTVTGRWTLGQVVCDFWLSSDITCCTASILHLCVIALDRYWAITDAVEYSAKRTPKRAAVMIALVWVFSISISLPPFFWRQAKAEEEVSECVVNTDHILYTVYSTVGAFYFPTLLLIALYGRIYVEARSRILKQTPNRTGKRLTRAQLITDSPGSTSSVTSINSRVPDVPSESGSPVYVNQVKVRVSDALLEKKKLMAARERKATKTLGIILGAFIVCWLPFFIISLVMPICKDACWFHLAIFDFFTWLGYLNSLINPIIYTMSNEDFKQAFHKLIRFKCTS

## N=C(Nc1ccc2c(c1)CCN2C1CCNCC1)c1cccs1
[1]
  inhibition (INH): Not Active
[2]
  IC50: 160 µM
[3]
  Vd: 330 L/kg
[4]
  IC50: 4.5 µM
[5]
  IC50: 2.2 µM
[6]
  IC50: 1.9 µM
[7]
  IC50: 1.8 µM
[8]
  IC50: 3.6 µM
[9]
  half-life: 12 h
[10]
  IC50: 11 µM
[11]
  Activity: 71%
[12]
  Cmax: 101 ng/mL
[13]
  Tmax: 2 h
